Laboratory results as given in ChEMBL document CHEMBL1146725, “Discovery and SAR of potent, orally available and brain-penetrable 5,6-dihydro-4H-3-thia-1-aza-benzo[e]azulen- and 4,5-dihydro-6-oxa-3-thia-1-aza-benzo[e]azulen derivatives as neuropeptide Y Y5 receptor antagonists” (Bioorg Med Chem Lett, 2004).
pIC50: −log10 of the molar value. Where “and” joins values, the source holds several entries; their conditions need not be identical. Equal values may be shown once.

Assays:
[1] = target: T1, Neuropeptide Y receptor type 5 (Homo sapiens, UniProt Q15761); test: In vitro binding affinity against human neuropeptide Y5 receptor
T1 sequence (Q15761 whole entry): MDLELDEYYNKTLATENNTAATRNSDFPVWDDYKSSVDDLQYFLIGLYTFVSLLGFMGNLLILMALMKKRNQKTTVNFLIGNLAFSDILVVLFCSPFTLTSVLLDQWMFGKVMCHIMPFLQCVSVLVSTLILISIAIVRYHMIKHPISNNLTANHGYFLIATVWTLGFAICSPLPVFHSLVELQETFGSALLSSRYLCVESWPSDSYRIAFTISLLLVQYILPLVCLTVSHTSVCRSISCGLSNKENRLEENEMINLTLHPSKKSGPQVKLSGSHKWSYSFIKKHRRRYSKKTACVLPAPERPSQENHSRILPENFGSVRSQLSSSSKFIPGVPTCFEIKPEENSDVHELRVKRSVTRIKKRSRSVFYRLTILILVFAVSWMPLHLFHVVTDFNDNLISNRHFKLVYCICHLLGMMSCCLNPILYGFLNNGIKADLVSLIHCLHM

[2] = tested on: Rattus norvegicus; test: Concentration (30 mg/kg, p.o.) in rat hypothalamus after 6 hours; format: ADME, organism-based; details: in vivo, po, 6 h
Method in brief: (§1)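 Male rats (RA238), fasted overnight, given 30 mg/kg by oral gavage (5 mL/kg) in 20% Cremophore EL/water (w/w). Plasma and hypothalamus were sampled at 2 and 6 h post-dose and levels measured by LC-MS. Values are the mean of 3-6 animals per time point, as µg/mL plasma and µg/g hypothalamus.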

[3] = tested on: Rattus norvegicus; test: Concentration (30 mg/kg, p.o.) in rat plasma after 6 hours; format: ADME, organism-based; details: in vivo, po, 6 h; method in brief: as §1
[4] = (§2) Concentration (30 mg/kg, p.o.) in rat hypothalamus after 2 hours; format: ADME, organism-based; details: hypothalamus, po; method in brief: as §1
[5] = tested on: Rattus norvegicus; test: as §2; format: ADME, organism-based; details: in vivo, po, 2 h; method in brief: as §1
[6] = (§3) Concentration (30 mg/kg, p.o.) in rat plasma after 2 hours; format: ADME, organism-based; details: plasma, po; method in brief: as §1
[7] = tested on: Rattus norvegicus; test: as §3; format: ADME, organism-based; details: in vivo, po, 2 h; method in brief: as §1

- pIC50 [1]: 8.70
- Concentration [2]: 1.33 µg/g and 0.64 µg/g
- Concentration [3]: 320 ng/mL and 140 ng/mL
- concentration at 2 h [4]: 6690 ng/g
- Concentration [5]: 6.69 µg/g
- concentration at 2 h [6]: 1600 ng/mL
- Concentration [7]: 1600 ng/mL
SMILES: O=C([C@@H]1CCCO1)N1CCC(CNc2nc3c(s2)CCCc2ccc(F)cc2-3)CC1
